According to ChEMBL document CHEMBL3297731, “The design and discovery of water soluble 4-substituted-2,6-dimethylfuro[2,3-d]pyrimidines as multitargeted receptor tyrosine kinase inhibitors and microtubule targeting antitumor agents” (Bioorg Med Chem, 2014):
Activity calls are given as the source filed them. The calls are words filed in the database; no cut-off is given here.

Legend:
[1] = target: Vascular endothelial growth factor receptor 2 (Homo sapiens, UniProt P35968); format: cell-based, U-251
Sequence of Vascular endothelial growth factor receptor 2 (P35968 whole entry): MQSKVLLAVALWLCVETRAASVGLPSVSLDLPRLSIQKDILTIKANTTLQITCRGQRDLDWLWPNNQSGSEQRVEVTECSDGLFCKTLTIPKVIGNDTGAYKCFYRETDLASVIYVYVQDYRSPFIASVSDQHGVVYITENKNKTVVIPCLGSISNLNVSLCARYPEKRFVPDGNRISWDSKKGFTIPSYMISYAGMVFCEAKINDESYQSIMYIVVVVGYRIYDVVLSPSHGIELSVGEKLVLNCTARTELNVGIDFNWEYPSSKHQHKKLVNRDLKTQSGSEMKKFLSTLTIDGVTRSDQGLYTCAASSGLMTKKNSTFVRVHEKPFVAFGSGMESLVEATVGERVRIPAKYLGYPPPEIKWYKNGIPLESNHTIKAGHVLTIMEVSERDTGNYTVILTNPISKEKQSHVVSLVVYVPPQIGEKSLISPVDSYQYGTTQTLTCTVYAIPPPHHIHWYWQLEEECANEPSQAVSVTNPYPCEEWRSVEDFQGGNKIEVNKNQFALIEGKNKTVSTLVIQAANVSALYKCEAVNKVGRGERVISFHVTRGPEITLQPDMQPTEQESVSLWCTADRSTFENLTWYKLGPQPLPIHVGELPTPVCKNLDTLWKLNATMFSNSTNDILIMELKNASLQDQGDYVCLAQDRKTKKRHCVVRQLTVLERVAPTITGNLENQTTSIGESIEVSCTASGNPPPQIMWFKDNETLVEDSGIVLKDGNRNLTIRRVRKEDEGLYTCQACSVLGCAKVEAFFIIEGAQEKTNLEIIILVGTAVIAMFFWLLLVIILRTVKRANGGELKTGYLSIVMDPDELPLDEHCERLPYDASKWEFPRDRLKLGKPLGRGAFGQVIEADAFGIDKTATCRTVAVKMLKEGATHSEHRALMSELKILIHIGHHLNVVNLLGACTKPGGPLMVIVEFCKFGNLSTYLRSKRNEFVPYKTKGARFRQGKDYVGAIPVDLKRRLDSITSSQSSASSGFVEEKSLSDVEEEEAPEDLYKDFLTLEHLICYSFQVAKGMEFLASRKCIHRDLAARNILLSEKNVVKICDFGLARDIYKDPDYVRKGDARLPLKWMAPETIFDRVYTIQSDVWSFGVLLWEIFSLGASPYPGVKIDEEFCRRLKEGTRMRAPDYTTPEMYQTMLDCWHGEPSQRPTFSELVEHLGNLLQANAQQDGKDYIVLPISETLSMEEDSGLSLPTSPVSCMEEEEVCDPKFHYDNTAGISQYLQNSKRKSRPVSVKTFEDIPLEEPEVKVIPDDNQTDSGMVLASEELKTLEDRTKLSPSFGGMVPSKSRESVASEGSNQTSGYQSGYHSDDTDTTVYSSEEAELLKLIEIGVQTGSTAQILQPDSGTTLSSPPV

[2] = target: Platelet-derived growth factor receptor beta (Homo sapiens, UniProt P09619); test: Inhibition of PDGFRbeta in human SH-SY5Y cells by phosphotyrosine ELISA assay; format: cell-based
Sequence of Platelet-derived growth factor receptor beta (P09619 whole entry): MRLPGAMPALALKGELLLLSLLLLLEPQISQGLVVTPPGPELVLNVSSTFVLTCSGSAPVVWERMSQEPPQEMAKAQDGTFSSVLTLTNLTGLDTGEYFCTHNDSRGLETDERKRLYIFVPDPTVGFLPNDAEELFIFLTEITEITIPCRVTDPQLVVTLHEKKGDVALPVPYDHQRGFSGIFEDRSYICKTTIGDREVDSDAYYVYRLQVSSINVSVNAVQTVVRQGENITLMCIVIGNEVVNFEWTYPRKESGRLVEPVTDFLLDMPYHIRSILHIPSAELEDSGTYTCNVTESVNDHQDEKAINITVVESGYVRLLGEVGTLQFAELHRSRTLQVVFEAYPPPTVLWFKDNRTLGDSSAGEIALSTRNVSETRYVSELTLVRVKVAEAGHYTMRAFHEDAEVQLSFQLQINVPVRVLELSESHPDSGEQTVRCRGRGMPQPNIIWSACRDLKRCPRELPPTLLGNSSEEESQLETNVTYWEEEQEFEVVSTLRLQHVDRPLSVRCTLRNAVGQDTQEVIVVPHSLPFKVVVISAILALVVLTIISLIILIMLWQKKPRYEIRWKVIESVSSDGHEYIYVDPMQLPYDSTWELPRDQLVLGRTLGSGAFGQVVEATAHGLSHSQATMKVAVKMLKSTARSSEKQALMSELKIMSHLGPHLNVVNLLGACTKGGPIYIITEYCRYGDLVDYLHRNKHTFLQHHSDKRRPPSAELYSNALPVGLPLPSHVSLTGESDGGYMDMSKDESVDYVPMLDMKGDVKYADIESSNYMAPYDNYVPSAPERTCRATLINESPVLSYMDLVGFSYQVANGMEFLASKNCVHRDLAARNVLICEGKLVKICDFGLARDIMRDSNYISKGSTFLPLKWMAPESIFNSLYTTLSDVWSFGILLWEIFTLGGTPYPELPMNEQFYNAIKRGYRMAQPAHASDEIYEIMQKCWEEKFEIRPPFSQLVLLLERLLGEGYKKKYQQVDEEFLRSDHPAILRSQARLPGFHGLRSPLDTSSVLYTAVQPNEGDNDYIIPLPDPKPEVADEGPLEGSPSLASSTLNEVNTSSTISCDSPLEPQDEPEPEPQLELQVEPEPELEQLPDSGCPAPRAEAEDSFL

Chorioallantoic membrane = test: Antiangiogenic activity in fertile leghorn chicken egg Chorioallantoic membrane assessed as inhibition of human VEGF-165/bFGF-induced angiogenesis after 48 hrs by CAM assay; format: functional, tissue-based; conditions: Gallus gallus
MDA-MB-435 [3] = test: Antiproliferative activity against human MDA-MB-435 cells; format: functional, cell-based
HeLa [4] = test: Antiproliferative activity against human HeLa cells; format: functional, cell-based
HeLa [5] = test: Antiproliferative activity against human HeLa cells expressing beta3-tubulin; format: functional, cell-based
SK-OV-3 [6] = test: Antiproliferative activity against human SKOV3 cells; format: functional, cell-based
SK-OV-3 [7] = test: Antiproliferative activity against human SKOV3 cells expressing MDR1/M-6-6; format: functional, cell-based
A-431 = test: Cytotoxicity against human A431 cells by SRB assay; format: functional, cell-based
MDA-MB-435 [8] = test: Cytotoxicity against human MDA-MB-435 cells; format: functional, cell-based
MDA-MB-231 = test: Cytotoxicity against human triple negative MDA-MB-231 cells; format: functional, cell-based
MDA-MB-468 = test: Cytotoxicity against human triple negative MDA-MB-468 cells; format: functional, cell-based
MCF7 [9] = test: Cytotoxicity against human ER-positive MCF7 cells; format: functional, cell-based
MCF7 [10] = test: Cytotoxicity against human taxoid-resistant MCF7 cells; format: functional, cell-based
4T1 [11] = test: Cytotoxicity against mouse triple negative 4T1 cells; format: functional, cell-based
HUVEC = test: Cytotoxicity against HUVEC; format: cell-based; conditions: Homo sapiens
[12] = Growth inhibition of human MOLT4 cells by SRB assay; format: functional; conditions: MOLT-4
Tubulin = Tubulin (Sus scrofa, UniProt P02554+P02550); test: Inhibition of pig brain tubulin polymerization by spectrophotometric analysis
[13] = target: Epidermal growth factor receptor (Homo sapiens, UniProt P00533); format: cell-based, A-431
Sequence of Epidermal growth factor receptor (P00533 whole entry): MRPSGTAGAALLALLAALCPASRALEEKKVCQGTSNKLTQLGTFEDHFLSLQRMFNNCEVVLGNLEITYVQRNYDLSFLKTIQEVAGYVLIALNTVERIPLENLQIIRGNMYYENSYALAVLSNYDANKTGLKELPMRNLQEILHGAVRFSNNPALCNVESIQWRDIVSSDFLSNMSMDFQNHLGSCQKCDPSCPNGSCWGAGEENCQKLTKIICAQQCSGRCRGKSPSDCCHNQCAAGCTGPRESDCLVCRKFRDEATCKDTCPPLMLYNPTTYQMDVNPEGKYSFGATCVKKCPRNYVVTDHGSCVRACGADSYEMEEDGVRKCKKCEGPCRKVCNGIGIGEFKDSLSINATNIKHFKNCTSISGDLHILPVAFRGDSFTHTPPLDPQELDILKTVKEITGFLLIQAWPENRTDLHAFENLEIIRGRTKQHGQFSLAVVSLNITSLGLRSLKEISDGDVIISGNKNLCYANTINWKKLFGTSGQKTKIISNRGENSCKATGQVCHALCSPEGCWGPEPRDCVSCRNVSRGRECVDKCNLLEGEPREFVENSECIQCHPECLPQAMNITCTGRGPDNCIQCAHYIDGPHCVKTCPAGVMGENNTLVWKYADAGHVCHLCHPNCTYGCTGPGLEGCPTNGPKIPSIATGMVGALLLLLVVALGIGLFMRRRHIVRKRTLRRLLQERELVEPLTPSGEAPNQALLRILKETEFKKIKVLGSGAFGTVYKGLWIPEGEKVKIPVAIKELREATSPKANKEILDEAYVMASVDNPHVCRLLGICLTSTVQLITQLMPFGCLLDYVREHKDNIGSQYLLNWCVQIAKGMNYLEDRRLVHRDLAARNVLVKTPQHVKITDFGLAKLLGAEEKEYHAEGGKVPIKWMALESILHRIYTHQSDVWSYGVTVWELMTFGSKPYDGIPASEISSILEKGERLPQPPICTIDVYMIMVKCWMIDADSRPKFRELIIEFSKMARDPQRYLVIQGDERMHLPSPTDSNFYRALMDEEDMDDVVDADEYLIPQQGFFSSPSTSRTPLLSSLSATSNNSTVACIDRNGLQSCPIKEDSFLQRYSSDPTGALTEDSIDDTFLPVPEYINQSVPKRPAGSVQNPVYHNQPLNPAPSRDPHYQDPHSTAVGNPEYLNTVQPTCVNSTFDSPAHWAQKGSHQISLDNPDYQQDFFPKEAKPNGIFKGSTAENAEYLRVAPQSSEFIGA

HeLa [14] = test: Cell cycle arrest in human HeLa cells assessed as effect on accumulation at G1 phase at 40 to 50 nM after 18 hrs by flow cytometric analysis; format: functional, cell-based
Method in brief: (§1)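 HeLa cells allowed to adhere 24 h, then drug-treated (18 h per legend; harvest stated 24 h in methods). Stained with Krishan's reagent; DNA content measured by flow cytometry.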

HeLa [15] = test: Cell cycle arrest in human HeLa cells assessed as accumulation at G2/M phase at 40 to 50 nM after 18 hrs by flow cytometric analysis; format: functional, cell-based
Method in brief: as §1

HeLa [16] = test: Cell cycle arrest in human HeLa cells assessed as accumulation at G2/M phase after 18 hrs by flow cytometric analysis; format: functional, cell-based
Method in brief: as §1

MDA-MB-435 [17] = test: Antitumor activity against human MDA-MB-435 cells […] assessed as decrease in tumor growth at 50 mg/kg relative to untreated control; format: functional, organism-based; design: dose 50 mg/kg
MDA-MB-435 [18] = test: Antitumor activity against human MDA-MB-435 cells […] assessed as decrease in tumor vascular density at 50 mg/kg by CD31/PECAM-1 immunohistochemical staining; format: functional, organism-based; design: dose 50 mg/kg
4T1 [19] = test: Antitumor activity against luciferase/GFP-tagged mouse 4T1 cells allografted in BALBc/J mouse assessed as reduction in primary tumor growth at 50 mg/kg twice weekly starting at day 7 and continuing to day 32; format: functional, organism-based; design: dose 50 mg/kg
Method in brief: (§2)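 750 4T1-Luc2/GFP cells (>98% GFP+) in PBS/1 mM EDTA implanted into fat pad #4 of 8 wk female BALB/c mice. MTD doses given twice weekly (docetaxel weekly), day 7 to day 32; DMSO/solutol-15/D5W vehicle. Calipers, ellipsoid volume; weights before each dose; 7-10 mice per group; lungs imaged fresh by fluorescence at day 33.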

4T1 [20] = test: Antitumor activity against luciferase/GFP-tagged mouse 4T1 cells allografted in BALBc/J mouse assessed as reduction in tumor size at 50 mg/kg twice weekly starting at day 7 and continuing to day 32; format: functional, organism-based; design: dose 50 mg/kg
Method in brief: as §2

4T1 [21] = test: Antitumor activity against luciferase/GFP-tagged mouse 4T1 cells allografted in BALBc/J mouse assessed as reduction in number of lung metastases at 50 mg/kg twice weekly starting at day 7 and continuing to day 32; format: functional, organism-based; design: dose 50 mg/kg
Method in brief: as §2

Tubulin (Sus scrofa) = Tubulin (Sus scrofa) (UniProt P02554+P02550); conditions: 5 uM
Sequence of Tubulin (Sus scrofa) (P02550 whole entry, looked up): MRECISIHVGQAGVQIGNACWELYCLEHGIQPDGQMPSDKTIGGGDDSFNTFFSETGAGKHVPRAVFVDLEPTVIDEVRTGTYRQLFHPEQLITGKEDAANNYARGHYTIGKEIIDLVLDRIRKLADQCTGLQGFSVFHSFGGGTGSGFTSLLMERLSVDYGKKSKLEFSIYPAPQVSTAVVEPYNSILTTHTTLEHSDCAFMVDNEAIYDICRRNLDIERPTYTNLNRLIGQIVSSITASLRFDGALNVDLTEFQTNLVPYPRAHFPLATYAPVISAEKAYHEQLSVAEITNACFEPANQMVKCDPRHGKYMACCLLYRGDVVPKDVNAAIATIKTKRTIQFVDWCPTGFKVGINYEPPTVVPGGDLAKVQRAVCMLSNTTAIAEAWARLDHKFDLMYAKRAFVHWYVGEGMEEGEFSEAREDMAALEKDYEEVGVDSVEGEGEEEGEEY
Sequence of Tubulin (Sus scrofa) (P02554 whole entry, looked up): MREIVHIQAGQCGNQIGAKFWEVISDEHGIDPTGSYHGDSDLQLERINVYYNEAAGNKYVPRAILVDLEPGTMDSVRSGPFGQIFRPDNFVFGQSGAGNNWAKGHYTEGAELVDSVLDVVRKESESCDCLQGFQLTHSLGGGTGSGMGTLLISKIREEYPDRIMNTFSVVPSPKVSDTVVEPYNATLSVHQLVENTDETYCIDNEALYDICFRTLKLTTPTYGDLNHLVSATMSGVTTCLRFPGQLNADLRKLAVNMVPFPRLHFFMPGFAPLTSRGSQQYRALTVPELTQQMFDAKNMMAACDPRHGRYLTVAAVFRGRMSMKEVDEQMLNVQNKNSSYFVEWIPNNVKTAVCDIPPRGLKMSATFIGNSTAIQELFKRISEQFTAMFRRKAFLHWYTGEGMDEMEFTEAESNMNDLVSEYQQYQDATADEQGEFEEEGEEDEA

[22] = test system: MDA-MB-435 (Homo sapiens); test: Induction of apoptosis in human MDA-MB-435 cells assessed as PARP cleavage at 75 nM after 18 hrs by Western blot analysis
[23] = test system: MDA-MB-435 (Homo sapiens); test: Induction of apoptosis in human MDA-MB-435 cells assessed as PARP cleavage at 75 nM after 18 to 36 hrs by Western blot analysis
Mus musculus [24] = test: Toxicity in human MDA-MB-435 cells […] assessed as increase in body weight at 50 mg/kg; format: organism-based; design: dose 50 mg/kg; conditions: in vivo
Mus musculus [25] = test: Toxicity in luciferase/GFP-tagged mouse 4T1 cells allografted in BALBc/J mouse assessed as body weight loss at 50 mg/kg twice weekly starting at day 7 and continuing to day 32; format: organism-based; design: dose 50 mg/kg; conditions: in vivo
Method in brief: as §2

in vivo = conditions: BALBc/J, mouse
4T1 [26] = test: Antitumor activity against luciferase/GFP-tagged mouse 4T1 cells allografted in BALBc/J mouse assessed as reduction in primary tumor growth at 35 mg/kg twice weekly starting at day 7 and continuing to day 32; format: functional, organism-based; design: dose 35 mg/kg
Method in brief: as §2

## CCCN(c1ccc(OC)cc1)c1nc(C)nc2oc(C)cc12
[1]
  IC50: 0.0085 µM
[2]
  IC50: 0.0299 µM
Chorioallantoic membrane
  IC50: 16.7 µM
MDA-MB-435 [3]
  IC50: 1.4 µM
HeLa [4]
  IC50: 1.24 µM
HeLa [5]
  IC50: 1.5 µM
SK-OV-3 [6]
  IC50: 1.6 µM
SK-OV-3 [7]
  IC50: 3.4 µM

## COc1cccc2c1C(=O)c1c(O)c3c(c(O)c1C2=O)C[C@@](O)(C(=O)CO)C[C@@H]3O[C@H]1C[C@H](N)[C@H](O)[C@H](C)O1 [DOXORUBICIN]
A-431
  IC50: 0.00135 µM

## CCN(CC)CCNC(=O)c1c(C)[nH]c(/C=C2\C(=O)Nc3ccc(F)cc32)c1C [SUNITINIB]
MDA-MB-435 [8]
  IC50: 0.0097 µM
MDA-MB-231
  IC50: 0.0223 µM
MDA-MB-468
  IC50: 0.0061 µM
MCF7 [9]
  IC50: 0.0271 µM
MCF7 [10]
  IC50: 0.0293 µM
4T1 [11]
  IC50: 0.016 µM
HUVEC
  IC50: 0.0118 µM

## CS(=O)(=O)CCNCc1ccc(-c2ccc3ncnc(Nc4ccc(OCc5cccc(F)c5)c(Cl)c4)c3c2)o1 [LAPATINIB]
MDA-MB-435 [8]
  IC50: 0.0297 µM
MDA-MB-231
  IC50: 0.02 µM
MDA-MB-468
  IC50: 0.0832 µM
MCF7 [9]
  IC50: 0.0649 µM
4T1 [11]
  IC50: 0.0104 µM

## COc1ccc(N(C)c2nc(C)nc3oc(C)cc23)cc1 [listing 1 of 2 here]
[12]
  GI50: 0.0679 µM
Tubulin
  IC50: 1.9 µM

## Cc1nc(Nc2ccc(C(F)(F)F)cc2)c2cc(C)oc2n1
[13]
  IC50: 0.122 µM
[1]
  IC50: 0.0662 µM
[2]
  IC50: 0.0661 µM

## COc1ccc(N(c2nc(C)nc3oc(C)cc23)C(C)C)cc1
[13]
  IC50: 0.0844 µM
[1]
  IC50: 0.0156 µM
[2]
  IC50: 0.0231 µM
Chorioallantoic membrane
  IC50: 18.9 µM
MDA-MB-435 [3]
  IC50: 3 µM
HeLa [4]
  IC50: 2.9 µM
HeLa [5]
  IC50: 4.07 µM
SK-OV-3 [6]
  IC50: 3.8 µM
SK-OV-3 [7]
  IC50: 7.4 µM

## Cc1nc(Nc2cccc3ccccc23)c2cc(C)oc2n1
[13]
  IC50: 0.145 µM
[1]
  IC50: 0.0322 µM

## CCCCN(c1ccc(OC)cc1)c1nc(C)nc2oc(C)cc12
[13]
  IC50: 0.34 µM
[1]
  IC50: 0.0344 µM
[2]
  IC50: 0.0565 µM
Chorioallantoic membrane
  IC50: 32.6 µM
MDA-MB-435 [3]
  IC50: > 10 µM
HeLa [4]
  IC50: > 10 µM
HeLa [5]
  IC50: > 10 µM
SK-OV-3 [6]
  IC50: > 10 µM
SK-OV-3 [7]
  IC50: > 10 µM

## Cc1nc(Nc2ccccc2)c2cc(C)oc2n1
[13]
  IC50: 0.113 µM

## C#Cc1cccc(Nc2nc(C)nc3oc(C)cc23)c1
[13]
  IC50: 0.03 µM
[1]
  IC50: 0.0763 µM
[2]
  IC50: 0.0162 µM
Chorioallantoic membrane
  IC50: 18.2 µM

## COc1ccc(Nc2nc(C)nc3oc(C)cc23)cc1
[13]
  IC50: 0.0422 µM
[1]
  IC50: 0.0431 µM
[2]
  IC50: 0.0635 µM

## COc1ccc(N(C)c2nc(C)nc3oc(C)cc23)cc1 [listing 2 of 2 here]
HeLa [14]
  Activity: inactive
HeLa [15]
  Activity: Active
HeLa [16]
  inhibition: Dose-dependent effect
MDA-MB-435 [17]
  inhibition: Active
MDA-MB-435 [18]
  Activity: Active
4T1 [19]
  inhibition: Active
4T1 [20]
  inhibition: Active
4T1 [21]
  inhibition: Active
Tubulin (Sus scrofa)
  inhibition: 86%
[22]
  Activity: Active
[23]
  Activity: Active

## Cc1nc(Nc2cccc3[nH]ccc23)c2cc(C)oc2n1
[13]
  IC50: 0.0902 µM
[1]
  IC50: 0.102 µM
[2]
  IC50: 0.0283 µM
Chorioallantoic membrane
  IC50: 22.6 µM

## COc1ccc(N(C)c2nc(C)nc3oc(C)cc23)cc1.Cl
MDA-MB-435 [3]
  IC50: 0.047 µM
HeLa [4]
  IC50: 0.0406 µM
HeLa [5]
  IC50: 0.0447 µM
SK-OV-3 [6]
  IC50: […]
MDA-MB-231
  IC50: 0.148 µM
MDA-MB-468
  IC50: 0.0071 µM
MCF7 [9]
  IC50: 0.138 µM
MCF7 [10]
  IC50: 0.13 µM
4T1 [11]
  IC50: 0.0979 µM
HUVEC
  IC50: 0.172 µM
Mus musculus [24]
  Activity: Non-toxic
Mus musculus [25]
  Activity: Non-toxic
In vivo
  MTD: 50 mg/kg

## Cc1nc(Nc2ccc(Cl)cc2)c2cc(C)oc2n1
[13]
  IC50: 0.102 µM
[1]
  IC50: 0.0702 µM

## Cc1nc(Nc2ccc(F)c(Cl)c2)c2cc(C)oc2n1
[13]
  IC50: 0.0302 µM
[1]
  IC50: 0.0582 µM

## CCN(c1ccc(OC)cc1)c1nc(C)nc2oc(C)cc12
[13]
  IC50: 0.0707 µM
[1]
  IC50: 0.0106 µM
[2]
  IC50: 0.0271 µM
Chorioallantoic membrane
  IC50: 19.2 µM
MDA-MB-435 [3]
  IC50: 0.137 µM
HeLa [4]
  IC50: 0.167 µM
HeLa [5]
  IC50: 0.206 µM
SK-OV-3 [6]
  IC50: 0.228 µM
SK-OV-3 [7]
  IC50: 0.27 µM

## CC(=O)O[C@@]12CO[C@@H]1C[C@H](O)[C@@]1(C)C(=O)[C@H](O)C3=C(C)[C@@H](OC(=O)[C@H](O)[C@@H](NC(=O)OC(C)(C)C)c4ccccc4)C[C@@](O)([C@@H](OC(=O)c4ccccc4)[C@H]21)C3(C)C.O.O.O [DOCETAXEL]
MDA-MB-435 [8]
  IC50: 0.0027 µM
MDA-MB-231
  IC50: 0.016 µM
MDA-MB-468
  IC50: 0.0691 µM
MCF7 [9]
  IC50: 0.0593 µM
MCF7 [10]
  IC50: > 1 µM
4T1 [11]
  IC50: 0.0634 µM
HUVEC
  IC50: 0.0567 µM
4T1 [26]
  inhibition: Active
In vivo
  MTD: 35 mg/kg

## CC(=O)O[C@H]1C(=O)[C@@]2(C)[C@H]([C@H](OC(=O)c3ccccc3)[C@]3(O)C[C@H](OC(=O)[C@H](O)[C@@H](NC(=O)c4ccccc4)c4ccccc4)C(C)=C1C3(C)C)[C@]1(OC(C)=O)CO[C@@H]1C[C@@H]2O [PACLITAXEL]
MDA-MB-435 [3]
  IC50: 0.00193 µM
